Shown are actives, neighbours in structure and some others; about 4.2% of the full set was active somewhere.
AI-2 QS modul – modulators of Vibrio harveyi AI-2 quorum sensing system. Vibrio harveyi JMH597 AI-2 luminescence/OD600 ratio, 9 h; hits give low values; strain lacks LuxN and CqsS sensors; 0 = neutral-control median. activity change, % at 7.5 µM. hit rate 0.4% among 300,000. AID 2094; in the data active means activity change below about -75%, passing the limit was not always enough;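 further: luminescence divided by OD600 gain over 9 h not by final OD600 alone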
KCNQ1 block – human KCNQ1 channel inhibition; B-score at 10 µM; CHO-K1 KCNQ1, FluxOR thallium flux fluorescence; hits give high values; P51787; hit rate 1.3% among 310,000;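 active means compounds whose thallium flux B-score, printed positive for inhibition, exceeds three library SD while starting fluorescence stays within three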;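 further: channel opened by potassium depolarization with thallium stimulus after 20 min compound exposure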
Cl transport mod – modulators of human KCC2 chloride dependent transport; KCC2 cells, thallium flux FluoZin-2 fluorescence; B-score of Tl+ flux slope (higher = more flux/activation; lower = inhibition) at 10 µM; hit rate 2.2% among 190,000; AID 1456;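 active means thallium flux slope and its plate-corrected score both differing from the plate sample mean at a set confidence after two filtering rounds, in either direction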;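 further: slope of fluorescence scaled to starting intensity during 10 to 20 s after thallium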
KCNQ1 act – potentiators or activators of human KCNQ1 potassium channel. P51787. CHO-K1 KCNQ1, thallium flux FluxOR fluorescence; hits give high values. B-score at 10 µM. hit rate 0.35% among 310,000;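 active means fluorescence ratio B-score, a plate-corrected score, at least three library SD, with initial intensity B-score within 5 SD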
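assay system = CHO-K1 cells stably expressing KCNQ1 | medium = assay buffer, equal DMSO in all wells | timing = 37 °C overnight plating, 90-min dark dye load, 20-min compound pretreatment | measured by = kinetic FluxOR thallium fluorescence, 10-s 1-Hz baseline, 110-s post-stimulus read | measure = fluorescence change relative to baseline, converted to B score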
Mot1-301 SUMO – SUMOylation pathway inhibition by Mot1-301 growth rescue. S. cerevisiae Mot1-301 growth rescue, ATP luminescence, 38.5C; percent above DMSO median, 100 means doubled. growth rescue, % at 18.8 µM. hit rate 1% among 320,000. AID 2716;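 active means every valid replicate shows activation above 250% relative to neutral control wells; inactive means the rest, any valid replicate at or below 250%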;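 further: OY570 slx delta 5 strain wells were the positive control but not used for scaling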
hERG rescue – shields human hERG channel from block by proarrhythmic agents. activation (rescue from dofetilide block), less the hit threshold, % at 10 µM. CHO-hERG, FluxOR thallium flux, dofetilide IC70 present. Q12809. hit rate 0.51% among 310,000;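 active means activation above the mean of controls blocked by dofetilide plus 5 SD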;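 further: thallium influx through hERG after potassium depolarization seen as dye fluorescence rise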
The depositor's hits bear a star; i = inactive; ? = inconclusive; / = no result given.

SMILES	AI-2 QS modul	KCNQ1 block	Cl transport mod	KCNQ1 act	Mot1-301 SUMO	hERG rescue
CCC(Sc1nc2ncccc2[nH]1)C(=O)N1CCOCC1 (configuration not stated)	8	i	/	i	4	-7
CCOC(=O)N1C/C(=C\c2ccccc2)C(=O)/C(=C/c2ccccc2)C1	10	10*	-0.0082	i	/	-13
COc1cc(NC(=S)N2CCC(C(O)(c3ccccc3)c3ccccc3)CC2)cc(OC)c1	19	i	-2.5	23*	-22	-3
CSc1ccccc1C(=O)Nc1cccc(C(C)O)c1 (configuration not stated)	3	i	0.94	i	7	-7
COc1ccc(Nc2nc(N3CCN(S(C)(=O)=O)CC3)nc3ccccc23)c(OC)c1	/	i	/	i	2	-7
COc1ccc2ccccc2c1C1CC(=O)N2CN(Cc3ccco3)CSC2=C1C#N (configuration not stated)	23	7*	-1.6	i	-10	-6
Cc1cc(C(=O)COC(=O)c2ccc(Cl)c(S(N)(=O)=O)c2)c(C)n1CC1CCCO1 (configuration not stated)	21	i	/	i	331*	-16
Cc1ccc(C(=O)NNC(=O)CCCCC(=O)NNC(=O)c2ccc(C)cc2)cc1	2	i	/	9*	1	-1
O=C(CSc1nc(-c2ccccc2)cc(=O)[nH]1)Nc1ccc(F)c(F)c1	-6	i	/	i	18	1
C/C(=N\NC(=S)Nc1cccc(C)c1)c1cccc(N)c1	13	i	9.2*	i	8	-4
CS(=O)(=O)N1CCN(c2ccccc2NC(=O)c2cc3ccccc3o2)CC1	35	i	/	i	-5	-8
CN(C(=O)c1ccccc1C(=O)OCC(=O)c1ccc(Br)cc1)c1ccccc1	31	i	/	i	70	-9
OC(CCN1CCOCC1)c1ccccc1 (configuration not stated)	/	i	/	i	4	9.3*
O=C(NC(=S)N1CCN(c2nc(-c3ccccc3)cs2)CC1)c1cncc(Br)c1	9	i	70*	56*	116	89*
CC(C)OC(=O)c1cc(NC(=S)Nc2ccc([N+](=O)[O-])cc2)cc(C(=O)OC(C)C)c1	17	10*	1.7	i	2	-18
Cc1cc2nccc(-c3ccc(OCCCF)cc3)n2n1	14	i	/	i	2	-8
COc1ccc(OCc2cc(C(=O)NC(C)Cn3cncn3)no2)c(Cl)c1 (configuration not stated)	36	i	/	i	-4	-7
O=C(COC(=O)C12CC3CC(CC(Br)(C3)C1)C2)Nc1c(F)cccc1F	/	/	/	/	31	/
COc1ccc(C(=O)NNC(=O)C(=O)Nc2cccc3ccccc23)cc1	26	i	/	34*	144	31*
CCOC(=O)Cc1csc2nc(-c3ccccc3)nn12	13	i	0.58	i	72	-2
CCN1CCN(Cc2ccc(NC(=O)c3ccc(C)c(NC(=O)C(=O)c4c[nH]c5ccccc45)c3)cc2C(F)(F)F)CC1	43	12*	-0.049	i	187	-40
COCCN(C(=O)c1ccc(OC2CCN(S(=O)(=O)N(C)C)CC2)cc1)C(C)C	0	i	/	i	11	-6
CCOCc1cc(=O)[nH]c(SC)n1	13	i	1.5	i	/	-6
CCN1CCN(CCNC(=O)c2ccc3c(c2)N(Cc2ccc(F)cc2)C(=O)/C(=C/c2ccccc2)S3)CC1	31	10*	-1.8	i	37	-28
COc1ccc(Cn2c(=S)[nH]c3ccsc3c2=O)cc1	4	i	26*	i	-1	-9
CCCCn1c(-c2csc3c2CCCC3)n[nH]c1=S	-12	i	3*	i	12	-9
Cc1ccc(NC(=O)COC(=O)c2cc(Cl)ccc2[N+](=O)[O-])cc1	-92*	i	0.24	i	-23	-6
CCOC(=O)CCSc1nc(C(C)(C)C)cc(C(F)(F)F)c1C#N	4	6*	0.48	i	-2	-13
Oc1c(CN2CCN(c3ccccn3)CC2)cc(Cl)c2cccnc12	?	i	7*	i	105	-7

High-throughput results as filed in PubChem.
